Usually Kd stands for a measure of binding affinity in units of concentration.

Consider 5 molecules from paper PMC3059893 (Biochemistry, 2011).

Assay [1] addresses Syndecan1 (Homo sapiens). Description: fluorescence anisotropy. Particulars: cited from earlier work. (In general: Fluorescence polarisation rises when a labelled molecule tumbles more slowly, as on binding a larger partner.)
Assay [2] addresses Model peptide. Put plainly: NMR titration. Particulars: cited from earlier work.
The target of assay [3] is Neurexin1 (Homo sapiens). Particulars: cited from earlier work.
Assay [4] has as its target Tiam1 PDZ L911M (Homo sapiens, UniProt Q13009, L911M). Put plainly: Fluorescence anisotropy binding, Tiam1 PDZ mutant. The method, boiled down:
(§1)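 Purified PDZ domains were titrated from a 1.5 mM stock into 1 μM N-terminally dansylated peptide at 25 °C in a stirred cuvette. Proteins were expressed in E. coli BL21(DE3), purified by Ni-chelate and size-exclusion chromatography, and His6-tag cleaved by TEV; Tiam2 is mouse residues 809–994; mutants made by site-directed mutagenesis. Anisotropy ex 340/em 550 nm, buffer-blank corrected. Kd from hyperbolic fit, mean of ≥3 independent runs; ΔG = RT ln Kd (298.15 K).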

In assay [5] the test system is Tiam1 PDZ QM (L911M/K912E/L915F/L920V). Description: Fluorescence anisotropy binding, Tiam1 PDZ quadruple mutant. The method, boiled down:
as §1

The target of assay [6] is Tiam1 PDZ QM (L911M/K912E/L915F/L920V) (Homo sapiens, UniProt Q13009, K912E/L911M/L915F/L920V). The description is as above. The method, boiled down: as §1
Assay [7] concerns the target Tiam1 PDZ L915F (Homo sapiens, UniProt Q13009, L915F). Put plainly: Fluorescence anisotropy binding, Tiam1 PDZ mutant. Put shortly:
as §1

Assay [8] addresses Tiam1 PDZ L911M/K912E (Mus musculus, UniProt Q60610, L911M/K912E, species not given). Put plainly: Fluorescence anisotropy binding and double-mutant cycle, Tiam1 PDZ mutant. Particulars: Tiam1 PDZ L911M/K912E. The method, boiled down:
(§2)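 Wild-type, single- and double-mutant Tiam1 PDZ (E. coli-expressed, tag-cleaved) were each titrated into 1 μM dansylated peptide at 25 °C. Anisotropy read at ex 340/em 550 nm; Kd from hyperbolic fit, ≥3 independent runs. ΔG = RT ln Kd at 298.15 K. Coupling energy ΔΔΔGint = (ΔGWT − ΔGM1) − (ΔGM2 − ΔGDM), with errors propagated by standard methods.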

Assay [9] deals with Tiam1 PDZ L911M/K912E. Described as above. Put shortly:
as §2

Assay [10] has as its target Tiam1 PDZ domain (wild-type) (Homo sapiens, UniProt Q13009). Description: Equilibrium fluorescence anisotropy binding of dansylated peptides. Particulars: wild-type Tiam1 PDZ; ΔG = RT ln(Kd), T 298.15 K. Put shortly:
as §1

Assay [11] concerns the target T1, Tiam2 PDZ domain (Mus musculus, UniProt Q6ZPF3).
T1 sequence (Q6ZPF3 908-997 limits assumed): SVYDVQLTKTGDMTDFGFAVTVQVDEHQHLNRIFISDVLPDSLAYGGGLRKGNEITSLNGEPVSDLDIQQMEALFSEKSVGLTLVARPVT
The description is as above. Put shortly:
as §1

The target in assay [12] is Tiam1 PDZ L915F/L920V (Mus musculus, UniProt Q60610, L915F/L920V, species not given). Description: Fluorescence anisotropy binding and double-mutant cycle, Tiam1 PDZ mutant. Conditions: Tiam1 PDZ L915F/L920V. Put shortly:
as §2

For assay [13], the system named is Tiam1 PDZ L915F/L920V. The description is as above. The method, boiled down: as §2
In assay [14] the target is Tiam1 PDZ L920V (Homo sapiens, UniProt Q13009, L920V). Description: Fluorescence anisotropy binding, Tiam1 PDZ mutant. Put shortly: as §1
Assay [15] has as its target Tiam1 PDZ K912E (Homo sapiens, UniProt Q13009, K912E). Put plainly: Fluorescence anisotropy binding, Tiam1 PDZ mutant. Put shortly: as §1
Assay [16] addresses T2, Tiam1 peptide 2.
T2 chain: YAAEKYWA
Put plainly: fluorescence anisotropy.

The target of assay [17] is T3, Caspr4 (Homo sapiens).
T3 chain: ENQKEYFF
Description: fluorescence anisotropy.

Assay [18] addresses T4, Tiam1 peptide 3.
T4 chain: YAAKAFRF
Description: fluorescence anisotropy.

Assay [19] has as its target T5, Syndecan1 (Homo sapiens).
T5 chain: TKQEEFYA
Put plainly: fluorescence anisotropy.

Assay [20] deals with T6, Neurexin1 (Homo sapiens).
T6 chain: NKDKEYYV
Description: fluorescence anisotropy.

Assay [21] concerns the target T7, Tiam1 peptide 1.
T7 chain: YAAYRYRA
Description: fluorescence anisotropy.

The target in assay [22] is T8, Tiam2 peptide 3.
T8 chain: YAALIHKF
Put plainly: fluorescence anisotropy.

Assay [23] has as its target T9, Tiam2 peptide 2.
T9 chain: YAAGRKHF
Put plainly: fluorescence anisotropy.

The target in assay [24] is T10, Model peptide.
T10 chain: SSRKEYYA
Put plainly: fluorescence anisotropy.

Read-outs that look alike come from different tables or passages of the source. Peptide text beside a SMILES is read from it. * marks the point of attachment. Dansyl = CN(C)c1cccc2c(S(=O)(=O)*)cccc12

Sequence of Tiam1 PDZ L911M (Q13009 841-930 L911M limits assumed): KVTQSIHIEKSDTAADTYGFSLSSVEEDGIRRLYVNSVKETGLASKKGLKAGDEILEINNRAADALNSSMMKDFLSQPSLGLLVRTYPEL
Sequence of Tiam1 PDZ L915F (Q13009 841-930 L915F limits assumed): as the sequence (Q13009 841-930 L911M limits assumed) above, with M71L, L75F counted along it
Sequence of Tiam1 PDZ L920V (Q13009 841-930 L920V limits assumed): as the sequence (Q13009 841-930 L911M limits assumed) above, with M71L, L80V counted along it
Sequence of Tiam1 PDZ K912E (Q13009 841-930 K912E limits assumed): as the sequence (Q13009 841-930 L911M limits assumed) above, with M71L, K72E counted along it
Sequence of Tiam1 PDZ L915F/L920V (Mus musculus, UniProt Q60610, L915F/L920V, species not given) (Q60610 2-1591 L915F/L920V): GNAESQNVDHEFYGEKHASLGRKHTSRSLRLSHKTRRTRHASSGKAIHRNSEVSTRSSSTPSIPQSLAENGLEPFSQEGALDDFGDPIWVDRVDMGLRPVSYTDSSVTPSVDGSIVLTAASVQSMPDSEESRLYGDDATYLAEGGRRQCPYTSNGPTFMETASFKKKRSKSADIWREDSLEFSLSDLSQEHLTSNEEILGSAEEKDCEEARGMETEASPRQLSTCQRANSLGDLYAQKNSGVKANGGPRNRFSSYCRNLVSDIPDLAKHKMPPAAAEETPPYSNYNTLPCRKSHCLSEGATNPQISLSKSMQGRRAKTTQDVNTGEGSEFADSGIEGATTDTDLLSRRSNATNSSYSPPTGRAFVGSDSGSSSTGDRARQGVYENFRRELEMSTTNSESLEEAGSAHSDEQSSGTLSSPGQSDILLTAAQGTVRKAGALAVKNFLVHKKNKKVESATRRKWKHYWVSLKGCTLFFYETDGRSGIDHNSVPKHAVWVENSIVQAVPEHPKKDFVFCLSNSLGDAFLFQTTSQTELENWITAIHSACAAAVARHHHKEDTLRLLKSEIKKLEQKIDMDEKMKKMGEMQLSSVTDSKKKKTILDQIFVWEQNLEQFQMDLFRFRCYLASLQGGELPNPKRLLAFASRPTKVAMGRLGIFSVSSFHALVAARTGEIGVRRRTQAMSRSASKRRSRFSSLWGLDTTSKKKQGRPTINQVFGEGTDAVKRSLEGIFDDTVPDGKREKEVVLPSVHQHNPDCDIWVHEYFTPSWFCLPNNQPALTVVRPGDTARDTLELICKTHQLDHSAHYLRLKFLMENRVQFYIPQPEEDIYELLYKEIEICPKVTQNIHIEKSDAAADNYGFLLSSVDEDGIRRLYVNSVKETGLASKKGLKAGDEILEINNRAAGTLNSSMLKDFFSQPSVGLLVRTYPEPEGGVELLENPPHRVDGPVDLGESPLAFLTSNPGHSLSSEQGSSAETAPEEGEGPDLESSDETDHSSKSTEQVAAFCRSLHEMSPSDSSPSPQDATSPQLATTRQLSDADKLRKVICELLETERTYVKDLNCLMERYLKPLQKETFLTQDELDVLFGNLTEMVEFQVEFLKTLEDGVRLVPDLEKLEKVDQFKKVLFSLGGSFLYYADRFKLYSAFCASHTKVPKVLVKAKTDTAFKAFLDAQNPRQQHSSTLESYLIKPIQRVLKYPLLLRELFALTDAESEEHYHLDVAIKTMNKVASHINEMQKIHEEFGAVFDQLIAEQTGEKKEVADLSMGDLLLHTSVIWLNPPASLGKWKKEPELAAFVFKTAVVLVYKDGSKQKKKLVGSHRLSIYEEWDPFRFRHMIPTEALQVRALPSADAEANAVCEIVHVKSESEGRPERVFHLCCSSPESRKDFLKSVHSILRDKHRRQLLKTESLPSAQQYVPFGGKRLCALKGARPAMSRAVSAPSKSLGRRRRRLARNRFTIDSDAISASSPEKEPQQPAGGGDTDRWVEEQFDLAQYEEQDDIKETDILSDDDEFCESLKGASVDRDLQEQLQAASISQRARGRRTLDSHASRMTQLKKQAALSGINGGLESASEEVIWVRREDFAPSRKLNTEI
Sequence of Tiam1 PDZ L911M/K912E (Mus musculus, UniProt Q60610, L911M/K912E, species not given) (Q60610 2-1591 L911M/K912E): as the sequence (Q60610 2-1591 L915F/L920V) above, with L910M, K911E, F914L, V919L counted along it
Sequence of Tiam1 PDZ QM (L911M/K912E/L915F/L920V) (Homo sapiens, UniProt Q13009, K912E/L911M/L915F/L920V) (Q13009 841-930 L911M/K912E/L915F/L920V limits assumed): as the sequence (Q13009 841-930 L911M limits assumed) above, with K72E, L75F, L80V counted along it
Sequence of Tiam1 PDZ domain (wild-type) (Q13009 841-930 limits assumed): as the sequence (Q13009 841-930 L911M limits assumed) above, with M71L counted along it

For Tiam1 PDZ (from UniProt Q13009), the results for the Kd in assay [1], in [2] and in assay [3] were 26.9 µM, 112 µM and 2400 µM, respectively.

For `CN(C)c1cccc2c(S(=O)(=O)N[C@@H](CCC(=O)O)C(=O)N[C@@H](CC(N)=O)C(=O)N[C@@H](CCC(N)=O)C(=O)N[C@@H](CCCCN)C(=O)N[C@@H](CCC(=O)O)C(=O)N[C@@H](Cc3ccc(O)cc3)C(=O)N[C@@H](Cc3ccccc3)C(=O)N[C@@H](Cc3ccccc3)C(=O)O)cccc12` [Caspr4] (Dansyl-ENQKEYFF-OH), the Kd was 14 ± 0.3 µM in assay [4]; 18.3 ± 0.3 µM in [6]; 61 ± 4 µM in assay [7]; 28.9 ± 0.9 µM in assay [8] (fluorescence anisotropy, 25 °C); 3.4 ± 0.3 µM in assay [11]; 76.5 ± 3.4 µM in assay [12] (fluorescence anisotropy, 25 °C). In addition, the values for the Kd in assay [14] and in [15] were 10.8 ± 0.6 µM and 58.6 ± 4.1 µM, respectively. The ΔGb in assay [4] (Tiam1 PDZ L911M) was -6.61 ± 0.01 kcal/mol; in assay [6] (Tiam1 PDZ QM), -6.46 ± 0.01 kcal/mol; in assay [7] (Tiam1 PDZ L915F), -5.74 ± 0.04 kcal/mol; in [8], -6.19 ± 0.02 kcal/mol; in assay [10], -6.43 ± 0.01 kcal/mol; in assay [12] it was -5.61 ± 0.04 kcal/mol. Moreover, the ΔGb was -6.77 ± 0.03 kcal/mol in [14] (Tiam1 PDZ L920V) and -5.77 ± 0.04 kcal/mol in assay [15] (Tiam1 PDZ K912E). Also, the ΔΔGb was -0.18 ± 0.02 kcal/mol in [4] (ΔGb(mutant) − ΔGb(wild-type), L911M); -0.02 ± 0.02 kcal/mol in assay [5] (ΔGb(mutant) − ΔGb(wild-type), QM); 0.69 ± 0.04 kcal/mol in [7] (ΔGb(mutant) − ΔGb(wild-type), L915F); 0.24 ± 0.02 kcal/mol in assay [9] (ΔGb(mutant) − ΔGb(wild-type), L911M/K912E); -0.33 ± 0.04 kcal/mol in assay [14] (ΔGb(mutant) − ΔGb(wild-type), L920V); 0.67 ± 0.04 kcal/mol in [15] (ΔGb(mutant) − ΔGb(wild-type), K912E). Moreover, the “fold higher Kd than Tiam2 PDZ domain” value in assay [5] (QM vs Tiam2 PDZ) is given as 5 fold. Further, the “ΔΔΔGint (pair-wise coupling free energy)” value in [9] (double-mutant cycle L911/K912 (S-2 pocket)) is -0.25 ± 0.04 kcal/mol; in assay [13] (double-mutant cycle L915/L920 (S0 pocket)), 0.38 ± 0.10 kcal/mol. Besides, the Σ singles was 0.49 ± 0.04 kcal/mol in assay [9] (sum of ΔΔGb of single mutants L911M and K912E); 0.36 ± 0.06 kcal/mol in assay [13] (sum of ΔΔGb of single mutants L915F and L920V). The “fold lower Kd for Tiam2 PDZ than for Tiam1 PDZ” value in assay [11] (Tiam2 vs Tiam1 PDZ) is on record as roughly 6 fold. The “fold decrease in Kd vs wild-type Tiam1 PDZ” value in assay [14] (L920V) is reported as roughly 2 fold.

B1: Tiam1 PDZ (protein)
chain: VTQSIHIEKSDTAADTYGFSLSSVEEDGIRRLYVNSVKETGLASKKGLKAGDEILEINNRAADALNSSML
As to B1, the results for the Kd in [16], in assay [17] and in assay [18] were 90.3 µM, 19 µM and 200 µM, respectively.

B2: Tiam1 PDZ (protein)
chain: VTQSIHIEKSDTAADTYGFSLSSVEEDGIRRLYVNSVKETGLASKKGLKAGDEILEINNRAADALNSSMM
B2: the Kd came to 34.7 µM in assay [19] and 14 µM in assay [17].

B3: Tiam2 PDZ (protein)
chain: NVYDVQLTKTGSVCDFGFAVTAQVDERQHLSRIFISDVLPDGLAYGEGLRKGNEIMTLNGEAVSDLDLKQMEALFSEKSVGLTLIARPPDTKA
With B3, the Kd in [20] amounted to 5 µM; in [21], 22.5 µM; in [19], 200 µM; in [16], 10.9 µM; in assay [22], 28.7 µM; in assay [17] it was 3.4 µM. In addition, the values for the Kd in assay [23], in [24] and in assay [18] were 9.9 µM, 24.1 µM and 7.7 µM, respectively.
